Assay results from PMC12062462 (Nature Communications, 2025).

How the values were obtained:
RIPK3-mediated apoptosis = settings: cited from earlier work
panel of 291 kinases = settings: 1 µM, overlapping panel of 272 kinases; ref 30 (Mandal et al., 2014); cited from earlier work
RIPK3-RIPK1 interaction = RIPK3-RIPK1 interaction (Mus musculus, UniProt Q9QZL0); experiment: RIPK1 immunoprecipitation; type: cell-based; settings: L929, 10 µM, 5 hours
Procedure, shortened: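 Lysates were cleared at 17,000 g for 15 min at 4 °C, and an input sample was kept. Lysate was incubated with anti-RIPK1 antibody on protein A/G magnetic beads for 2 h at 4 °C. Co-precipitated RIPK3 was detected by Western blot. Normalized quantification came from three independent experiments.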

mRIPK3^KD R69H = mRIPK3^KD R69H (Mus musculus, UniProt Q9QZL0, C111A/R69H); experiment: Size-exclusion chromatography; settings: protein 10 mg/mL, compound 1 mM
Procedure, shortened: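 Mouse RIPK3 kinase domain 1-313 (C111A/R69H, C-terminal 10×His) was expressed in Sf-9 cells by baculovirus, with 10 µM test compound or DMSO added to the lysate. Ni-NTA eluate was concentrated to 10 mg/mL, incubated with 1 mM compound and centrifuged at 17,000 g for 15 min. It was then run on Superdex 200 Increase 10/300 in 25 mM Tris pH 8.0, 150 mM NaCl, 5 mM DTT plus 10 µM compound. Three independent runs.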

[1] = test system: caspase 3 and caspase 8 cleavage in L929 cells; experiment: Western blot of caspase 3 and caspase 8 cleavage in L929 cells; type: cell-based, mouse; settings: L929, 3 hours
Procedure, shortened: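 L929 cells in 12-well plates at about 80% confluency were exposed for 3 h to test compound, DMSO or medium, each with 10 µM zVAD. Cells were lysed at room temperature in a Triton X-100/Tris-based 1× SDS sample buffer and boiled 10 min. Proteins were run on 15% SDS-PAGE and blotted to PVDF. Membranes were blocked in 5% milk and probed for caspase 3 and caspase 8 cleavage overnight at 4 °C. Three independent experiments.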

[2] = test system: HT29 cells (TNF-α-induced necroptosis); experiment: Necroptosis induction and inhibition assay in HT29; type: cell-based, human; settings: Homo sapiens, HT-29, read-out: EC50^HT29 against TNF-α-induced necroptosis, zVAD (20 μM), human TNF-α (40 ng/mL), Smac mimetic SM-164 (100 nM), CCK-8
[3] = test system: L929 RIPK3-/- + RIPK3 K51A/R69H cells; experiment: Cell viability assay with or without zVAD, L929 RIPK3-/- + RIPK3 K51A/R69H; type: cell-based, mouse
Procedure, shortened: (§1)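 L929 cells were grown in MEM with 10% FBS. RIPK3 was knocked out by CRISPR/Cas9 (sgRNA against mouse RIPK3), and knockout was confirmed by sequencing and immunoblot. Knockout lines with or without re-expressed RIPK3 K51A or K51A/R69H were seeded at 10,000–20,000 cells/well and left to attach for 24 h. Cells were exposed to test compound alone or with zVAD for 18–20 h. Viability was read by CCK-8 (1–2 h, 37 °C, A450). Three experiments in triplicate; CC50 by nonlinear regression.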

[4] = test system: L929 cells (TNF-α-induced necroptosis); experiment: Necroptosis induction and inhibition assay in L929; type: cell-based, mouse; settings: Mus musculus, L929, read-out: EC50^L929 against TNF-α-induced necroptosis, mouse TNF-α (20 ng/mL) and zVAD (10 μM), CCK-8
[5] = test system: caspase 3 activity in L929 cell lysates; experiment: Caspase 3 activity in L929 cell lysates; type: cell-based, mouse
Procedure, shortened: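 L929 cells were cultured 12 h in 12-well plates, then exposed to test compound or DMSO for 0, 1, 2, 3 or 4 h. Protein was measured by BCA. Lysate was incubated with Ac-DEVD-pNA overnight at 37 °C and read at A405 minus blank. Three experiments, each in triplicate.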

[6] = test system: L929 RIPK3-/- + RIPK3 K51A cells; experiment: Cell viability assay with or without zVAD, L929 RIPK3-/- + RIPK3 K51A; type: cell-based, mouse; settings: 1.6 μM, without zVAD
Procedure, shortened: as §1

Sequence of mRIPK3^KD R69H (Q9QZL0 1-313 R69H/C111A): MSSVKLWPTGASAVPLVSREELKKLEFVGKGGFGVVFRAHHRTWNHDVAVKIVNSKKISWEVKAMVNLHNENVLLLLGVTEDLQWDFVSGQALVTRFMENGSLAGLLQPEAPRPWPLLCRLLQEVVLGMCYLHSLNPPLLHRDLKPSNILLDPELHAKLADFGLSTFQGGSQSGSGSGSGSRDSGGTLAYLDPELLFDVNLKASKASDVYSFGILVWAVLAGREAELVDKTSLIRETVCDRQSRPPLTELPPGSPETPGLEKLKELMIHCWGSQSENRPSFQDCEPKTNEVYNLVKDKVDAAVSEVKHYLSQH
Sequence of RIPK3-RIPK1 interaction (Q9QZL0 whole entry): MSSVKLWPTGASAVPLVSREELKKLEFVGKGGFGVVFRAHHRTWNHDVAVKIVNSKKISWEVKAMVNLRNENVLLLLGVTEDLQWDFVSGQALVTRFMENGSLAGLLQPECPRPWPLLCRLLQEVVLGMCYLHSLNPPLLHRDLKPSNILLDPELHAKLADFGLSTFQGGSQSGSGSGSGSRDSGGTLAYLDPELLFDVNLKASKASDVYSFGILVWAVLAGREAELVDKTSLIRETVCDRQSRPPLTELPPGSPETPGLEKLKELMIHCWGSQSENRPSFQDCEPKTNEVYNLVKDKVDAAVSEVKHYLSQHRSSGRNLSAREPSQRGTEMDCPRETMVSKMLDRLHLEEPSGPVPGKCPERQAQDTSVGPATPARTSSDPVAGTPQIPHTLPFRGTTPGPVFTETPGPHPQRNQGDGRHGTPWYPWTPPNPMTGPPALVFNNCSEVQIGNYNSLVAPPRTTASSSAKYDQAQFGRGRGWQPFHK

| Compound | concentration triggering RIPK3-mediated apoptosis relative to EC50 (RIPK3-mediated apoptosis) | number of kinases inhibited by >65% (panel of 291 kinases) | interaction between RIPK3 and RIPK1 (co-immunoprecipitation) (RIPK3-RIPK1 interaction) | elution position of mRIPK3^KD R69H in complex with inhibitor (mRIPK3^KD R69H) | activation of the apoptotic pathway: cleavage of caspase 8 and caspase 3 (Western blot) [1] | EC50 [2] | apoptosis in cells expressing RIPK3 K51A and R69H double mutation [3] | EC50 [4] | concentration at which caspase 3 is activated [5] | viability of cells expressing the ATPase-inactive RIPK3 K51A mutant [6] |
| --- | --- | --- | --- | --- | --- | --- | --- | --- | --- | --- |
| GSK'840 | approximately twice their EC50 values |  |  |  |  |  |  |  |  |  |
| CC(C)S(=O)(=O)c1ccc2nccc(Nc3ccc4scnc4c3)c2c1 [GSK'872, reference compound] |  | 13 kinases | enhances the interaction between RIPK3 and RIPK1 | aligns with a monomer | cleavage of caspase 8 and caspase 3 | 7.9 µM | does not cause such apoptosis | 3.6 µM | 5 µM | significantly reduces the viability |
